# High-throughput results: PubChem, Johns Hopkins Ion Channel Center
# Shown are actives, neighbours in structure and some others; about 3.5% of the full set was active somewhere.
# MrgX1 allo act: human MrgX1 positive allosteric modulation, primary screen; actives 0.63% (n = 310,000); Q96LB2; B-score at 10 µM; MrgX1-HEK293, Fluo-4 calcium flux, FDSS; stronger effect = higher value; AID 588675;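 active means plate-corrected calcium response at least 3 library SD above typical, normal starting fluorescence, not activating the receptor alone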;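 further: compound read alongside a low EC10 to EC30 dose of BAM8-22 agonist; peak minus trough fluorescence over baseline measured at the second addition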
# Target sequence (Q96LB2 whole entry, looked up): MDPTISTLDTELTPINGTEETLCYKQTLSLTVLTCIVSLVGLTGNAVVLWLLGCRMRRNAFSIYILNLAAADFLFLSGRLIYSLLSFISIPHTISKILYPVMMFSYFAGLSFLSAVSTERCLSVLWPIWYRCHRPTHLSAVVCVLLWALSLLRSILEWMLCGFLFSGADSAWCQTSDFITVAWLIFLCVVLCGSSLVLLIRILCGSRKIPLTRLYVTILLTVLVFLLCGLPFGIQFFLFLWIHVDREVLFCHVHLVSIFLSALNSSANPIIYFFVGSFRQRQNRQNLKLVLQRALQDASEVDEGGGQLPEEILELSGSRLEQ
# MrgX1 antag: antagonists of human MrgX1 receptor. B-score at 10 µM. MRGX1-HEK293 calcium flux, Fluo-4, BAM8-22 antagonism; stronger effect = lower value. actives 1.3% (n = 310,000). Q96LB2. AID 588676;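 active means calcium-response B-score plate-corrected more than 3 library SD below zero, starting fluorescence within 5 deviations, no agonist response on first addition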;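 further: peak minus trough fluorescence over baseline after final BAM8-22 challenge near maximal dose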
# RGS4 block: human RGS4 inhibition; P49798; HEK293 M3R/RGS4 inducible, Fluo-4 calcium flux; stronger effect = higher value; triggered by carbachol at its EC20; B-score at 10 µM; actives 0.45% (n = 310,000);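 active means B-score, a plate-corrected calcium signal, over three deviations above library mean, with baseline fluorescence within five deviations of library mean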;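 further: RGS4 expression induced by doxycycline in cells with stable M3 receptor; B-score is computed from the integrated fluorescence ratio over baseline after carbachol; higher B-score means a larger calcium signal and so more RGS4 inhibition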
# Target sequence (P49798 whole entry, looked up): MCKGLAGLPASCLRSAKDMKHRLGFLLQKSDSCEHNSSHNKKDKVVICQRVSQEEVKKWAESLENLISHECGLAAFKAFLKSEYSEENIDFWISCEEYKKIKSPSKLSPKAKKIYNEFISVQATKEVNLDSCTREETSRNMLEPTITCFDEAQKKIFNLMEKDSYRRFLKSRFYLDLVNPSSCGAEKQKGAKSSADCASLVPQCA
# RGS4 act: RGS4 potentiation or activation | HEK293 M3R/inducible RGS4, carbachol calcium flux Fluo4; stronger effect = lower value | B-score at 10 µM | actives 0.92% (n = 310,000);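 active means B-score of the integrated calcium signal more than 4 SD below the library mean, with starting fluorescence not abnormally high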;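 further: negative B-score means reduced calcium response which marks RGS4 activation or potentiation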
#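 Also added: carbachol at ECmax as muscarinic agonist stimulus; Assay system: HEK293 cells with stable M3R and inducible RGS4; Timing: overnight RGS4 induction, 30 min dye load 37 °C, 20 min compound RT; Measured by: Fluo4-AM (2 µM) calcium-flux fluorescence, kinetic read.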
# MrgX1 agonist: activates human MrgX1 receptor signaling; actives 0.44% (n = 310,000); B-score at 10 µM; Q96LB2; AID 588627; MrgX1-HEK293 cells, Fluo-4 calcium fluorescence, agonist mode; stronger effect = higher value;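 active means calcium response B-score plate-corrected fluorescence ratio at least 3 library SD, with starting fluorescence B-score inside 5 SD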
#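 Material: MrgX1-expressing HEK293 cells / Dosing: compound as first of three additions / Incubation: overnight seeding, then 1 h dark dye loading / Signal: Fluo-4 NW calcium fluorescence / Evaluation: B-scored fluorescence response ratio / Benchmarks: positive and negative control wells on each plate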
# MrgX1 allo conf: reconfirmed allosteric activator of human MrgX1 receptor | shares compounds with MrgX1 allo act | MrgX1-HEK293, Fluo-4 calcium fluorescence, FDSS | activation (ratio percentage), % at 10 µM | actives 13% (n = 1,200) | AID 602413;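 active means ratio at least 3 SD above the weak peptide control, stable starting fluorescence, no direct agonism earlier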;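 further: compound followed by low BAM8-22 agonist challenge near EC20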
# HEK293 Ca flux: counter-screen for MrgX1 antagonists: effect in parental HEK293 cells; fluorescence ratio F(max-min)/F0 at 10 µM; Fluo-4 calcium fluorescence, FDSS; actives 2% (n = 4,000); AID 624111; shares compounds with MrgX1 antag;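 active means duplicate-averaged calcium fluorescence ratio at least three times the standard deviation of buffer wells, a nonspecific response in parental cells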
# HEK293 Ca counter: activity in parental HEK293 cells without MrgX1; shares compounds with MrgX1 antag; parental HEK293 calcium flux, Fluo-4 fluorescence ratio; stronger effect = higher value; fluorescence ratio F(max-min)/F0 at 10 µM; actives 0.4% (n = 4,000);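 active means calcium fluorescence ratio, averaged over duplicates, at least 3 SD of the buffer-well ratio, meaning a nonspecific response in receptor-free cells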;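 further: untransfected parental HEK293 lacking MrgX1 used as counterscreen for MrgX1 allosteric activators; fluorescence change taken during the second addition on a kinetic imager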
# HEK293 Ca cntr2: counter-screen for MrgX1 activators: effect in parental HEK293 cells; shares compounds with MrgX1 antag; Fluo-4 calcium fluorescence (FDSS); stronger effect = higher value; fluorescence ratio F(max-min)/F0 at 10 µM; actives 8.7% (n = 4,000); AID 624115;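 active means calcium fluorescence ratio at least three times the spread of buffer wells, meaning a non-specific response in parental cells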
# Hits are given with their value; - = inactive; . = not tested or not shown.
SMILES,MrgX1 allo act,MrgX1 antag,RGS4 block,RGS4 act,MrgX1 agonist,MrgX1 allo conf,HEK293 Ca flux,HEK293 Ca counter,HEK293 Ca cntr2
CCOC(=O)Cc1csc(NC(=O)CSc2nc3cccnc3n2CC)n1,7.27,-,-,-,-,-,-,-,-
Cc1cnn(-c2cc(Oc3ccccc3)ncn2)c1,8.8,-,-,-,-,-,-,-,-
CC(SCc1ccccc1)C(=O)Nc1ccccc1Br (stereo not drawn),6.5,-,-,-,-,-,-,-,-
COc1ccc2c(c1)cc(C)c1nnc(SCC(=O)N(C)c3nc(-c4ccccc4)cs3)n12,20.1,-,-,-,-,-,-,-,-
CC(C)(C)OC(=O)N1CCC(CNC(=O)c2ccc(F)cc2)CC1,34.5,-,-,-,-,-,-,-,-
COc1ccc(/C=C(/NC(=O)c2ccccc2)C(=O)N/N=C/c2cccs2)cc1OC,-,-,-,-,-,.,.,.,.
Cc1ccccc1Oc1ncnc2oc(-c3ccccc3)cc12,18,-,-,-,-,44%,-,-,-
CN(C)S(=O)(=O)c1ccc(C(=O)OCC(=O)NCc2ccccc2)cc1,8.4,-,-,-,-,-,-,-,-
O=C1COc2ccc(S(=O)(=O)NCc3ccc(Cl)cc3)cc2N1,6.5,-,-,-,-,-,-,-,-
O=C(Nc1cccc(-c2cn3ccccc3n2)c1)c1ccccc1,6.8,-,-,-,-,8.4%,-,-,-
COc1ccc(C(=O)N2CCCC2)cc1S(=O)(=O)N1CCOCC1,-,-,-,-,-,.,.,.,.
Cc1ccc(-c2csc(N=C(N)N)n2)cc1,7,-,-,-,-,-,-,-,-
C(=N\Nc1nc(-c2ccccc2)cs1)/c1ccncc1,-,-,-,-,-,.,.,.,.
CC1CC(C)(C)NC(=S)N1CCCC(=O)N1CCN(c2ccc(F)cc2)CC1 (stereo not drawn),-,-,-,-,-,.,.,.,.
CCc1nnc(N/N=C/c2ccc(N3CCC(C)CC3)c([N+](=O)[O-])c2)n1N,-,-,-,-,-,.,.,.,.
CC(C)(C)c1ccc(OCCCN2CCCC2)cc1,-,-,-,-,-,.,.,.,.
CCCCCNc1nc(-c2ccccc2)nc(-n2ccnc2)n1,7.5,-,-,-,-,-,-,-,-
COc1ccc(/C=C/c2nc(-c3ccccc3O)n[nH]2)cc1OC,-,-,-,-,-,.,.,.,.
N#CC1=C(N)N2C(=C(C#N)C1c1ccccc1)Sc1ccccc12 (stereo not drawn),-,-,-,-,-,.,.,.,.
CCOC(=O)c1c(NC(=O)C2CCCCC2C(=O)O)sc2c1CCCCC2 (stereo not drawn),15.8,-,-,-,-,-,-,-,-
Cc1ccc(-c2nc(NC(=O)CSc3ncn[nH]3)ns2)cc1,-,-,-,-,-,.,.,.,.
O=C(COc1ccc(S(=O)(=O)N2CCOCC2)cc1Cl)NCc1ccco1,-,-,-,-,-,.,.,.,.
Cc1nc2sc(C(c3ccco3)N3CCN(C(c4ccccc4)c4ccccc4)CC3)c(O)n2n1 (stereo not drawn),-,-,-,-,-,.,.,.,.
CC1CC(C)CN(CCCNC(=O)c2cc3c(=O)[nH]c4ccccc4c3n2C)C1 (stereo not drawn),-,-,-,-,-,.,.,.,.
COc1ccc2c(C)cc(SCC(=O)N(C)C3CCS(=O)(=O)C3)nc2c1 (stereo not drawn),10,-,-,-,-,-,-,-,-
SMILES,MrgX1 allo act,MrgX1 antag,RGS4 block,RGS4 act,MrgX1 agonist,MrgX1 allo conf,HEK293 Ca flux,HEK293 Ca counter,HEK293 Ca cntr2
CSc1nc(-c2ccccc2F)c(C#N)c(=O)n1C,-,-,-,-,-,.,.,.,.
Cc1ccc(S(=O)(=O)c2c(C)nn(C(C)(C)C)c2OC(=O)C(C)C)cc1,12,-,-,-,-,-,-,-,-
Nc1ccc2nc(SCc3cccc(F)c3)sc2c1,9.2,-,-,-,-,-,-,-,-
Cc1ccc(CCNC(=O)C23CN(Cc4ccccc4)CC2C(c2cccc([N+](=O)[O-])c2)=NO3)cc1 (stereo not drawn),-,-,-,-,-,.,.,.,.
CCn1c(NC(=O)c2ccc(F)cc2)c2ccccc2nc1=O,-,-,-,-,-,.,.,.,.
COc1cc(/C=C2/C(=N)N3C(=NC2=O)SN=C3S(=O)(=O)C(C)C)ccc1OC(=O)c1ccco1,38,-,-,-,-,37%,-,-,-
Cc1ccc(-c2ccc(C(=O)NCCCNC(=O)c3cnccn3)o2)cc1Cl,18,-,-,-,-,13%,-,-,-
CCOC(=O)c1ccc(CNC(=O)c2n[nH]c(=O)c3ccccc23)o1,-,-,-,-,-,.,.,.,.
COc1ccccc1NS(=O)(=O)c1cc(-c2cnc(C3CC3)o2)ccc1C,14,-,-,-,-,-,-,-,-
Cc1cc(Nc2cccc(F)c2)nc(-c2ccccc2O)n1,-,-,-,-,-,.,.,.,.
Cc1cccc2nc3ccccc3nc12,9.3,-,-,-,-,-,-,-,-
CCOc1ccc(S(=O)(=O)Nc2ccc3c(c2)c2c(n3S(=O)(=O)c3ccc(OCC)cc3)CCCC2=O)cc1,-,-,-,-,-,.,.,.,.
Cn1c(CCNC(=O)c2ccco2)nc2cc(NC(=O)NC3CCCCC3)ccc21,-,-,-,-,-,.,.,.,.
Cc1nnc(N2C(=O)C(O)=C(C(=O)c3ccco3)C2c2ccc(F)cc2)s1 (stereo not drawn),-,-,-,-,-,.,.,.,.
COC(=O)c1sc2nc(N3CCCCC3)c3c(c2c1N)CCCC3,6.87,-,-,-,-,-,-,-,-
Nn1c(SCc2nc3ccccc3[nH]2)nnc1C1CCCCC1,-,-,-,-,-,.,.,.,.
C=C(C)COc1ccc(-c2[nH]ncc2-c2ccccc2OC)c(O)c1,18,-,-,-,-,-,-,-,-
Cc1ccccc1OCC(=O)Nc1ccc2c(c1)Cc1ccccc1-2,-,-,-,-,-,.,.,.,.
Cc1ccc(S(=O)(=O)N2CCCC2C(=O)OCC(=O)Nc2ccc3c(c2)OCO3)cc1 (stereo not drawn),16.8,-,-,-,-,-,-,-,-
Cc1ccc(CNC(=O)c2nnc(Cc3ccc(Cl)cc3)o2)cc1,-,-,-,-,-,.,.,.,.
CN(CC(=O)Nc1ccc(Cl)c(Cl)c1)C(=O)C12CC3CC(CC(C3)C1)C2,-,-,-,-,-,.,.,.,.
Oc1ccccc1-c1cc(-c2ccc3c(c2)OCCO3)n[nH]1,6.9,-,-,-,-,-,-,-,-
COc1ccccc1N(CC(=O)Nc1ccc(Cc2ccncc2)cc1)S(=O)(=O)c1ccccc1,-,-,-,-,-,.,.,.,.
CN(C)S(=O)(=O)N1CCN(S(=O)(=O)c2ccc(F)cc2)CC1,-,-,-,-,-,.,.,.,.
COc1cc(/C=N/Nc2cc(C)nc(NS(=O)(=O)c3ccccc3)n2)ccc1O,-,-,-,-,-,.,.,.,.
CC(C)(C)c1csc(NC(=O)CCc2ccccc2)n1,-,-,-,-,-,.,.,.,.
